In ChEMBL document CHEMBL3044723, “Phytotoxins from the leaves of Ruta graveolens” (2004):
Activity calls are given as the source filed them. No cut-off for these calls is given here.

What was measured:
[1] = system: Lactuca sativa; test: Phytotoxicity against Lactuca sativa cv. Burpee's Iceberg (lettuce) assessed as reduction in chlorophyll content compound treated at 100 uM in darkness after 7 days followed by exposure to white light by spectrophotometry; format: functional, organism-based
Summary of the method: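 Seedlings were treated in wells with 1% acetone final and kept in foil-wrapped darkness at 26 °C for 7 days. They then received 5 min of white light (80 µmol s⁻¹ m⁻² PAR) and were returned to darkness for 1 h. Ten cotyledon pairs were weighed and extracted in DMSO in the dark. Chlorophyll was read at 645/663 nm and compared with the solvent control.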

[2] = system: Lactuca sativa; test: Phytotoxicity against Lactuca sativa cv. Burpee's Iceberg (lettuce) assessed as reduction in chlorophyll content at 100 uM after 7 days by spectrophotometry; format: functional, organism-based
Summary of the method: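 Seeds grown in 24-well plates in water with 3% acetone, at 26 °C under continuous light (173 µmol s⁻¹ m⁻²) for 7 days. Cotyledons from three plants per well were weighed and extracted in 2 mL DMSO at 60 °C for 2 h, then diluted with 1 mL more DMSO. A645 and A663 were read and converted to total chlorophyll (20.2A645 + 8.02A663). Values were normalized to cotyledon weight.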

[3] = system: Lactuca sativa; test: Phytotoxicity against Lactuca sativa cv. Burpee's Iceberg (lettuce) assessed as unbranched root tips at 10 uM after 7 days by spectrophotometry relative to control; format: functional, organism-based
[4] = system: Allium cepa; test: Phytotoxicity against Allium cepa (onion) assessed as accumulation of cells at metaphase in root tips at 33 uM measured on day 7 of compound treatment by microscopy; format: functional, organism-based
Summary of the method: (§1)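 Ten surface-sterilized onion seeds were placed on filter paper in 6-cm dishes with 1 mL of water containing compound (final 0.05% acetone). Controls received water or acetone/water. Dishes were kept at 25 °C under a 16 h photoperiod at 173 µmol s⁻¹ m⁻². On day 7, root tips were fixed (HOAc/EtOH 1:3), hydrolyzed in 5 N HCl for 1 h, and Feulgen-stained with Schiff's reagent for 45 min. At least 1000 cells per slide were scored at 40×.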

[5] = system: Allium cepa; test: Phytotoxicity against Allium cepa (onion) assessed as accumulation of cells at prophase in root tips at 33 uM measured on day 7 of compound treatment by microscopy; format: functional, organism-based; summary of the method: as §1
[6] = system: Allium cepa; test: Phytotoxicity against Allium cepa (onion) assessed as inhibition of mitosis in root tips at 100 uM measured on day 7 of compound treatment by microscopy; format: functional, organism-based; summary of the method: as §1
[7] = system: Agrostis stolonifera; test: Phytotoxicity against Agrostis stolonifera assessed as mortality at 333 uM after 12 days; format: functional, organism-based
Summary of the method: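 Seeds (10 mg) per well of 24-well plates in 250 µL water containing 3% acetone as final concentration; solvent-only controls. Plates were sealed and incubated at 26 °C under continuous light at 173 µmol s⁻¹ m⁻². Concentrations tested were 10, 33, 100 and 333 µM. Phytotoxicity was scored visually against untreated controls.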

[8] = system: Lactuca sativa; test: Phytotoxicity against Lactuca sativa cv. Burpee's Iceberg (lettuce) assessed as blunt root tips at 10 uM after 7 days by spectrophotometry relative to control; format: functional, organism-based
[9] = system: Lactuca sativa; test: Phytotoxicity against Lactuca sativa cv. Burpee's Iceberg (lettuce) assessed as reduction in radical length at 10 uM after 7 days by spectrophotometry relative to control; format: functional; design: scale not given: the % may be the effect or the level left
Summary of the method: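 Lettuce seeds were set in multiwell plates with test material supplied from acetone in DDI water (3% acetone final). Controls received acetone and water only. Plates were sealed and kept at 26 °C under continuous light at 173 µmol s⁻¹ m⁻² for 7 days. Root lengths, together with plant weight and chlorophyll content, were compared against untreated controls.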

[10] = system: Lemna aequinoctialis; test: Phytotoxicity against Lemna paucicostata assessed as tissue degradation at 250 uM after 4 to 5 days; format: functional, organism-based
[11] = system: Lemna aequinoctialis; test: Phytotoxicity against Lemna paucicostata assessed as growth inhibition at 100 uM after 4 to 5 days; format: functional, organism-based
Summary of the method: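 Hoagland medium at pH 5.5 was filter-sterilized in 6-well plates, with compound added in acetone or EtOH (1% final). Two three-frond colonies from 4- to 5-day-old stock cultures were placed per well. Total frond area was recorded by image analysis from day 0 to day 7.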

SMILES	Activity [1]	Activity [2]	Activity [3]	Activity [4]	Activity [5]	inhibition [6]	Activity [7]	Activity [8]	Activity [9]	Activity [10]	growth inhibition (GI) [11]
COc1c2occc2cc2ccc(=O)oc12 [METHOXSALEN]	inactive	Active	Active	Active	Active	Active	Active	Active	39%		
Cn1c(-c2ccc3c(c2)OCO3)cc(=O)c2ccccc21	inactive	Active				Active	Active			Active	Active
COc1c2ccoc2cc2oc(=O)ccc12			inactive			Active	Active	inactive	inactive		
